According to ChEMBL document CHEMBL4321823, “Benzyl Phenylsemicarbazides: A Chemistry-Driven Approach Leading to G Protein-Biased Dopamine D4 Receptor Agonists with High Subtype Selectivity” (J Med Chem, 2019):
pKi: −log10 of the molar value. Activity calls are given as the source filed them. No cut-off for these calls is given here.

Key:
[1] = molecular target: Beta-2 adrenergic receptor (Homo sapiens, UniProt P07550); assay: Displacement of [3H] CGP12177 from beta2 adrenergic receptor (unknown origin)
Homo sapiens = organism: Homo sapiens; assay: Selectivity index, ratio of Ki for displacement of [3H] Spiperone from human D2S receptor expressed in CHO cells to Ki for displacement of [3H] Spiperone from human D4.4 receptor expressed in CHO cells; type: cell-based
Procedure, shortened: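 Competition binding against [3H]spiperone on membranes of CHO cells stably expressing cloned human D2L, D2S, D3 or D4.4 receptors. Ki from monophasic curve fits; mean ± SEM of three to seven experiments, each in triplicate. Selectivity calculated as Ki(D2L, D2S or D3) divided by Ki(D4.4).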

Mu-type opioid receptor = Mu-type opioid receptor (Homo sapiens, UniProt P35372); assay: Displacement of [3H] diprenorphine from mu opioid receptor (unknown origin)
Procedure, shortened: (§1)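 Radioligand competition binding; Ki given as mean ± SD from two individual experiments, each run in triplicate.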

[2] = molecular target: T1, Alpha-1A adrenergic receptor (Homo sapiens, UniProt P35348); assay: Displacement of [3H] prazosin from alpha1A adrenergic receptor (unknown origin)
T1 sequence (P35348 whole entry): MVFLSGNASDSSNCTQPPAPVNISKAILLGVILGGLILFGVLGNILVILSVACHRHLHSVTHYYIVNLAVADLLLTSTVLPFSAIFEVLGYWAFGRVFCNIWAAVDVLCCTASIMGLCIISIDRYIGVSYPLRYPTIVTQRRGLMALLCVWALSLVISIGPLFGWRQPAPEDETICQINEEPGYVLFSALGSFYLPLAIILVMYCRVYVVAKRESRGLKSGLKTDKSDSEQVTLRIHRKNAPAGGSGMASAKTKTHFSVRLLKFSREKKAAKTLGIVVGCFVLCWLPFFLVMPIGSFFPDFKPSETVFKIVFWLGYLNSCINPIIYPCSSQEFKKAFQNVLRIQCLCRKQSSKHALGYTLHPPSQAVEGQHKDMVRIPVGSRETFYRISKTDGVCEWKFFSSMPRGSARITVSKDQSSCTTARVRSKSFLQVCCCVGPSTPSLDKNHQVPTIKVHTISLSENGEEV

[3] = molecular target: 5-hydroxytryptamine receptor 2A (Homo sapiens, UniProt P28223); assay: Displacement of [3H] Ketanserin from 5HT2A receptor (unknown origin)
[4] = molecular target: Muscarinic acetylcholine receptor M3 (Homo sapiens, UniProt P20309); assay: Displacement of [3H] NMS from muscarinic M3 receptor (unknown origin); procedure, shortened: as §1
D(1A) dopamine receptor = D(1A) dopamine receptor (Homo sapiens, UniProt P21728); assay: Displacement of [3H] SCH23390 from D1 receptor (unknown origin)
[5] = molecular target: T2, Alpha-2A adrenergic receptor (Homo sapiens, UniProt P08913); assay: Displacement of [3H] RX821002 from alpha2A adrenergic receptor (unknown origin)
T2 sequence (P08913 whole entry): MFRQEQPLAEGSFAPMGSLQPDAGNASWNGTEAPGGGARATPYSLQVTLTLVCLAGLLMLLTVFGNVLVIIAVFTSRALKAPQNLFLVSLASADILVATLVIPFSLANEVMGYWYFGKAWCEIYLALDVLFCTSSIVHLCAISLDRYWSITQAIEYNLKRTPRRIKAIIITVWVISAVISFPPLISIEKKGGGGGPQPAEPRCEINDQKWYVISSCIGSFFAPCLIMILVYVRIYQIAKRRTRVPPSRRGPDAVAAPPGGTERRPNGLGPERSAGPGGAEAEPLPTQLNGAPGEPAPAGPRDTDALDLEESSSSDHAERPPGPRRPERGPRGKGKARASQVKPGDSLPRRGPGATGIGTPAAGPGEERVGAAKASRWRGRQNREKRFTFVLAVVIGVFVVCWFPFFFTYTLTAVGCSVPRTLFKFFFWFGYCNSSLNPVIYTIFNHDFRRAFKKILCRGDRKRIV

D(1B) dopamine receptor = D(1B) dopamine receptor (Homo sapiens, UniProt P21918); assay: Displacement of [3H] SCH23390 from D5 receptor (unknown origin)
[6] = molecular target: T3, Alpha-1A adrenergic receptor (Homo sapiens) (UniProt P35348); assay: Antagonist activity at human alpha1A adrenergic receptor expressed in HEK293T cells assessed as accumulation of inositol monophosphate using d2-labelled IP1 conjugate incubated for 60 mins by HTRF assay; type: functional, cell-based
T3 sequence (whole entry): T1 sequence (P35348 whole entry)

Chain of D(1A) dopamine receptor (P21728 whole entry): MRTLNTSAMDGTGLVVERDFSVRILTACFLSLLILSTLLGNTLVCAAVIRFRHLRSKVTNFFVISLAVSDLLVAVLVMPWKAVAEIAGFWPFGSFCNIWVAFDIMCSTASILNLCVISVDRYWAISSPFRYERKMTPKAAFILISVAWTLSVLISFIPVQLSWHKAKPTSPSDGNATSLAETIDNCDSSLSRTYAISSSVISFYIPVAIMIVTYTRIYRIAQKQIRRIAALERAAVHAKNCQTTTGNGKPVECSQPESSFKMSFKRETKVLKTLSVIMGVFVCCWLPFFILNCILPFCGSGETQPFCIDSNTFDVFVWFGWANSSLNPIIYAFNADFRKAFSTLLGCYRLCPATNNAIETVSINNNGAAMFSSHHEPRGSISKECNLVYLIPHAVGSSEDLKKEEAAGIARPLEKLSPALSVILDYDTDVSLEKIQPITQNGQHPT
Chain of Mu-type opioid receptor (P35372 whole entry): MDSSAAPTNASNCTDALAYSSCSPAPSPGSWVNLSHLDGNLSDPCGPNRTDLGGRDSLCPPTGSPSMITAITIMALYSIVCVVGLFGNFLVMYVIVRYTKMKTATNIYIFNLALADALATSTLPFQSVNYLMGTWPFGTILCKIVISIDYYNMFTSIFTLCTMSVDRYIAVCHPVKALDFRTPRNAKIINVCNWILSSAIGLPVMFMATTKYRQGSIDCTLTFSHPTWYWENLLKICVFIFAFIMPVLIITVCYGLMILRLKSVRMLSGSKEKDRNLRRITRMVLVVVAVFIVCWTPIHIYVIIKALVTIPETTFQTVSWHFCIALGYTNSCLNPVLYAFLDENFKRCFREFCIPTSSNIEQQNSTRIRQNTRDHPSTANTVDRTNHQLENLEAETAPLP
Chain of 5-hydroxytryptamine receptor 2A (P28223 whole entry): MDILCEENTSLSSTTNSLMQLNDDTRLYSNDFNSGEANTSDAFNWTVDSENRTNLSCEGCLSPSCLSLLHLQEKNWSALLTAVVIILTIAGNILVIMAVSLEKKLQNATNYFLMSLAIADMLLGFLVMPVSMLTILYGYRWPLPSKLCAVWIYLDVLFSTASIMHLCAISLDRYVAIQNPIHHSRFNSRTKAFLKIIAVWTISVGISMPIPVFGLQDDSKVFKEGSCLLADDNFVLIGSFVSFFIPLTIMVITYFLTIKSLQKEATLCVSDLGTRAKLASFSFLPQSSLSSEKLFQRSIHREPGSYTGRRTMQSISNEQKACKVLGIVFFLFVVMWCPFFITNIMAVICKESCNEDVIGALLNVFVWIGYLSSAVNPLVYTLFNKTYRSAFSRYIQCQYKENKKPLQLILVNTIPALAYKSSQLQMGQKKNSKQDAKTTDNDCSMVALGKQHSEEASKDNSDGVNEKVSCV
Chain of Beta-2 adrenergic receptor (P07550 whole entry): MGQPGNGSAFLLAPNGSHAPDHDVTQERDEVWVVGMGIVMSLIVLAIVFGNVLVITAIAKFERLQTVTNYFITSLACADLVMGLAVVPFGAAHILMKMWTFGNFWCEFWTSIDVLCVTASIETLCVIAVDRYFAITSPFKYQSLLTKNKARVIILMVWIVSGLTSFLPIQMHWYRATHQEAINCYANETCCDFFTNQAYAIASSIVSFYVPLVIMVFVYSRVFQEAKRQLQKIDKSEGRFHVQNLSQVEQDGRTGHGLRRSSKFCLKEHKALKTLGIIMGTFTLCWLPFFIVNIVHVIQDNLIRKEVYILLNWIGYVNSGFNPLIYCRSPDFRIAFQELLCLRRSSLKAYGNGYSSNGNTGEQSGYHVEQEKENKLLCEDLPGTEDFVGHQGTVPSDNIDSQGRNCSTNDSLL
Chain of Muscarinic acetylcholine receptor M3 (P20309 whole entry): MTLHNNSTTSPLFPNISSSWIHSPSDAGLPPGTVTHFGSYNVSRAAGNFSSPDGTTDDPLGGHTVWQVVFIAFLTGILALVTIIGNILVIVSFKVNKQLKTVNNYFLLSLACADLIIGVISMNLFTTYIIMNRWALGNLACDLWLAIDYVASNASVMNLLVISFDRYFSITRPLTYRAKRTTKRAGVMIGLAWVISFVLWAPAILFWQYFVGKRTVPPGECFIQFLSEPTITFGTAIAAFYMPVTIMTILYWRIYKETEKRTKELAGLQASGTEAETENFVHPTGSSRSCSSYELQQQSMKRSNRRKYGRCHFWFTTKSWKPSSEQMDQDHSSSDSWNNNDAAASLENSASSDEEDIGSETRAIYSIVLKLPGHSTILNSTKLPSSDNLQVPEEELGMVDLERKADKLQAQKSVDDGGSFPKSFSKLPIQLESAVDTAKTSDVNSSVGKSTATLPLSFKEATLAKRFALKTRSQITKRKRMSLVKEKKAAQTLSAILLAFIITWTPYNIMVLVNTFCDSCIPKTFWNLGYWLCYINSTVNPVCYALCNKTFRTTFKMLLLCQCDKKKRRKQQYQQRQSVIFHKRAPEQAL
Chain of D(1B) dopamine receptor (P21918 whole entry): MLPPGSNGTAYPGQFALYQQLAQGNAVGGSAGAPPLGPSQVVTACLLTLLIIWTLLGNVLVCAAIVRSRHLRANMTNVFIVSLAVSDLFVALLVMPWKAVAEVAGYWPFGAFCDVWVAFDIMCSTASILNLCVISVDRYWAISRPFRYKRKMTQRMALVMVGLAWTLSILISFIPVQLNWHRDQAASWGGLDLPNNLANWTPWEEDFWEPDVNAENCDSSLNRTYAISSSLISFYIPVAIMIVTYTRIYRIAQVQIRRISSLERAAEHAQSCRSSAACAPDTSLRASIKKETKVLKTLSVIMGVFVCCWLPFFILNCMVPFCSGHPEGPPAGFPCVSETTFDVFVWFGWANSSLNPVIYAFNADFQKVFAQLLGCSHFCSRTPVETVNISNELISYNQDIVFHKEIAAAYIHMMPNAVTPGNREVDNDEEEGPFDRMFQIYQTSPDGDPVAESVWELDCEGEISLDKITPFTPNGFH

pKi [1]: 5.35
pKi (Mu-type opioid receptor): 5.64
pKi [2]: 8.80
pKi [3]: 6.89
pKi [4]: 4.43
pKi (D(1A) dopamine receptor): 6.44
pKi [5]: 6.07
pKi (D(1B) dopamine receptor): 6.00
Activity [6]: inactive
Structure (SMILES): COc1ccccc1N1CCN(CCCNC(=O)NN(Cc2ccc(F)cc2)c2ccccc2)CC1
Ratio Ki (Homo sapiens): 200
